Measured values taken from ChEMBL document CHEMBL5390247, “Aryl azoles based scaffolds for disrupting tumor microenvironment” (Bioorg Med Chem, 2023).
pIC50: −log10 of the molar value. The source made the active and inactive calls. The calls are words filed in the database; no cut-off is given here.

How the values were obtained:
[1] = Toxicity against interferon gamma-stimulated human THP-1 monocyte cells co-cultured with human HT-29 cells assessed as reduction in cell viability at 100 uM incubated for 48 hrs by flow cytometry analysis; type: cell-based; details: thp-1, 48 h
Procedure, shortened: (§1)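 HT-29 cells at 10^5/well seeded and grown 24 h. Medium then replaced with medium containing IFN-γ (10 ng/ml), 5 × 10^5 THP-1 cells/well and compound at 100 µM; DMSO used as control. After 48 h, THP-1 cells collected from supernatant and cancer cells by trypsinisation. Both fixed in 4% paraformaldehyde and counted by flow cytometry relative to control.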

HT-29 [2] = assay: Antiproliferative activity against human HT-29 cells assessed as relative VEGFR-2 protein expression in membrane at 100 uM incubated for 48 hrs by flow cytometry analysis relative to control; type: functional
HT-29 [3] = assay: Antiproliferative activity against human HT-29 cells assessed as relative PD-L1 protein expression in membrane at 100 uM incubated for 48 hrs by flow cytometry analysis relative to control; type: functional
HT-29 [4] = assay: Immunomodulatory activity in human HT-29 cells co-cultured with interferon gamma-stimulated THP-1 cells assessed as inhibition of CD-47 protein expression at 100 uM incubated for 48 hrs by flow cytometry analysis relative to control; type: functional
HT-29 [5] = assay: Antiproliferative activity against human HT-29 cells assessed as relative c-Myc protein expression at 100 uM incubated for 48 hrs by flow cytometry analysis relative to control; type: functional
HT-29 [6] = assay: Antiproliferative activity against human HT-29 cells assessed as relative PD-L1 protein expression in whole cell at 100 uM incubated for 48 hrs by flow cytometry analysis relative to control; type: functional
HT-29 [7] = assay: Antiproliferative activity against human HT-29 cells assessed as relative VEGFR-2 protein expression in whole cell at 100 uM incubated for 48 hrs by flow cytometry analysis relative to control; type: functional
HT-29 [8] = assay: Immunomodulatory activity in human HT-29 cells co-cultured with interferon gamma-stimulated THP-1 cells assessed as relative CD-47 protein expression in membrane at 100 uM incubated for 48 hrs by flow cytometry analysis relative to control; type: functional
HT-29 [9] = assay: Immunomodulatory activity in human HT-29 cells co-cultured with interferon gamma-stimulated THP-1 cells assessed as cell viability at 100 uM incubated for 48 hrs by flow cytometry analysis relative to control; type: functional; details: read-out: Activity; procedure, shortened: as §1
HT-29 [10] = assay: Immunomodulatory activity in human HT-29 cells co-cultured with interferon gamma-stimulated THP-1 cells assessed as inhibition of cell growth at 100 uM incubated for 48 hrs by flow cytometry analysis relative to control; type: functional; procedure, shortened: as §1
HT-29 [11] = assay: Immunomodulatory activity in human HT-29 cells co-cultured with interferon gamma-stimulated THP-1 cells assessed as relative PD-L1 protein expression in membrane at 100 uM incubated for 48 hrs by flow cytometry analysis relative to control; type: functional
HT-29 [12] = assay: Immunomodulatory activity in human HT-29 cells co-cultured with interferon gamma-stimulated THP-1 cells assessed as induction of morphological changes by measuring cell shrinkage at 100 uM incubated for 48 hrs; type: functional, cell-based
Procedure, shortened: (§2)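 HT-29 cells co-cultured with IFN-γ-stimulated THP-1 cells and treated 48 h with compounds at 100 µM, with DMSO as control. Cell shrinkage and rounded morphology assessed by microscopy images.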

HT-29 [13] = assay: Immunomodulatory activity in human HT-29 cells co-cultured with interferon gamma-stimulated THP-1 cells assessed as reduction in number of cells at 100 uM incubated for 48 hrs; type: functional, cell-based; procedure, shortened: as §1
HT-29 [14] = assay: Immunomodulatory activity in human HT-29 cells co-cultured with interferon gamma-stimulated THP-1 cells assessed as induction of morphological changes by measuring rounded cell morphology at 100 uM incubated for 48 hrs; type: functional, cell-based; procedure, shortened: as §2
A549 = assay: Antiproliferative activity against human A549 cells assessed as reduction in cell viability incubated for 48 hrs by MTT assay; type: functional, cell-based; details: A549, 48 h
Procedure, shortened: (§3)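 MTT dye-reduction assay. Cells at 5 × 10^3/well in DMEM with 10% FBS, treated with serial dilutions of compound (DMSO stocks) for 2 days at 37 °C, 5% CO2. MTT added for a further 3 h, formazan dissolved in DMSO, absorbance read at 550 nm. Viability expressed as % of untreated cells; IC50 determined graphically from three independent experiments.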

MCF7 = assay: Antiproliferative activity against human MCF7 cells assessed as reduction in cell viability incubated for 48 hrs by MTT assay; type: functional, cell-based; details: MCF7, 48 h; procedure, shortened: as §3
HT-29 [15] = assay: Antiproliferative activity against human HT-29 cells assessed as reduction in cell viability incubated for 48 hrs by MTT assay; type: functional, cell-based; details: HT-29, 48 h; procedure, shortened: as §3
[16] = Cytotoxicity against HEK293 cells assessed as reduction in cell viability incubated for 48 hrs by MTT assay; type: toxicity, cell-based; details: human; procedure, shortened: as §3
HT-29 [17] = assay: Immunomodulatory activity in human HT-29 cells co-cultured with interferon gamma-stimulated THP-1 cells assessed as IL-6 level at 100 uM incubated for 48 hrs by ELISA analysis (reference value: 192 +/- 16 pg/ml); type: functional
Procedure, shortened: (§4)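 HT-29 cells co-cultured with IFN-γ (10 ng/ml)-stimulated THP-1 cells and treated 48 h with compound at 100 µM. Culture media collected and IL-6 measured by human IL-6 ELISA, in pg/mL and as % of control. Mean of three experiments.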

HT-29 [18] = assay: Immunomodulatory activity in human HT-29 cells co-cultured with interferon gamma-stimulated THP-1 cells assessed as relative IL-6 level at 100 uM incubated for 48 hrs by ELISA analysis relative to control; type: functional; procedure, shortened: as §4
HEK293 [19] = assay: Anti-vasculogenic activity against HEK293 cells assessed as disruption of tube-like structures at 100 uM incubated for 24 hrs by Matrigel based imaging analysis; type: functional, cell-based; details: Homo sapiens
Procedure, shortened: (§5)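 HEK-293 cells seeded at 5 × 10^4 cells/well on Matrigel (pre-incubated with medium 24 h at 37 °C), grown 24 h at 37 °C until tube-like structures form; compounds then added in medium and incubated a further 24 h at 37 °C. Disruption of preformed tube-like structures assessed by imaging.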

HMEC-1 [20] = assay: Antiangiogenic activity in HMEC-1 cells assessed as inhibition of endothelial microtubes formation at 100 uM incubated for 24 hrs by matrigel based imaging analysis; type: functional, cell-based; details: Homo sapiens
Procedure, shortened: (§6)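 HMEC-1 cells at 2 × 10^4 cells/well seeded on Matrigel (10 mg/mL, gelled 30 min at 37 °C) in EGM-2MV medium with SingleQuots, allowed to attach 30 min at 37 °C. Compounds then added in medium; after 24 h at 37 °C, microtube formation/destruction evaluated from pictures.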

HEK293 [21] = assay: Anti-vasculogenic activity against HEK293 cells assessed as disruption of tube-like structures at <75 uM incubated for 24 hrs by Matrigel based imaging analysis; type: functional, cell-based; details: Homo sapiens; procedure, shortened: as §5
HMEC-1 [22] = assay: Antiangiogenic activity in HMEC-1 cells assessed as inhibition of endothelial microtubes formation at <75 uM incubated for 24 hrs by matrigel based imaging analysis; type: functional, cell-based; details: Homo sapiens; procedure, shortened: as §6
HT-29 [23] = assay: Antiproliferative activity against human HT-29 cells assessed as reduction in IL-6 secretion at 100 uM incubated for 48 hrs by ELISA assay; type: functional, cell-based
Procedure, shortened: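 HT-29 monocultures at 10^5 cells/well treated 48 h with compound at 100 µM in 500 µL growth medium. Media collected and secreted IL-6 measured with a human IL-6 ELISA kit.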

Row | SMILES | Activity [1] | Activity (HT-29 [2]) | Activity (HT-29 [3]) | Activity (HT-29 [5]) | Activity (HT-29 [6]) | Activity (HT-29 [7]) | Activity (HT-29 [8]) | viability at 100 µM (HT-29 [9]) | inhibition at 100 µM (HT-29 [10]) | Activity (HT-29 [11]) | Activity (HT-29 [12]) | Activity (HT-29 [13]) | Activity (HT-29 [14]) | also measured
1 | Cc1cccc(Cn2nnc(-c3cccc(N)c3)n2)c1 | Non-Toxic | >100% | >100% | >100% | 81% | >100% | 69% | 15% | > 70% | 99% |  |  |  | inhibition at 100 µM (HT-29 [4]): > 30%
2 | COc1ccccc1Cn1nnc(-c2cccc(N)c2)n1 | Non-Toxic | 99% | 97% | 97% | >100% | >100% | 77% | 54% |  | 92% | Active | Active | Active | 
3 | O=[N+]([O-])c1cccc(-c2nnn(Cc3ccccc3Cl)n2)c1 | Non-Toxic | 97% | 98% | 86% | 89% | 53% | 87% | 44% |  | 108% |  |  |  | pIC50 (A549): < 4.00; pIC50 (MCF7): < 4.00; pIC50 (HT-29 [15]): 4.09; IC50 at 48 h [16]: > 100 µM
4 | COc1ccccc1Cn1nnc(-c2cccc([N+](=O)[O-])c2)n1 | Non-Toxic | >100% | 89% | 86% | 92% | 55% | 85% | 65% |  | 93% | Active | Active | Active | 
5 | COc1cccc(Cn2nnc(-c3cccc(N)c3)n2)c1 | Non-Toxic | 76% | >100% | 86% | >100% | >100% | 78% | 66% |  | 84% | Active | Active | Active | 
6 | Nc1cccc(-c2cn(Cc3ccc(Cl)cc3)nn2)c1 | Non-Toxic |  |  |  |  |  | 91% | 5% | > 90% | 140% | Active | Active | Active | Activity (HT-29 [17]): 189 pg/mL; Activity (HT-29 [18]): 98%; Activity (HEK293 [19]): Active; Activity (HMEC-1 [20]): Active; Activity (HEK293 [21]): inactive; Activity (HMEC-1 [22]): inactive; Activity (HT-29 [23]): inactive
7 | COc1cccc(Cn2nnc(-c3cccc([N+](=O)[O-])c3)n2)c1 | Non-Toxic | >100% | 83% | 75% | >100% | 42% | 77% | 40% |  | 88% | Active | Active | Active | 
8 | O=[N+]([O-])c1cccc(-c2nnn(Cc3ccc(Br)cc3)n2)c1 | Non-Toxic | 96% | >100% | 72% | 93% | 71% | 87% | 52% |  | 93% |  |  |  | pIC50 (A549): 4.41; pIC50 (MCF7): < 4.00; pIC50 (HT-29 [15]): < 4.00; IC50 at 48 h [16]: > 100 µM
9 | Nc1cccc(-c2cn(Cc3ccc(Br)cc3)nn2)c1 | Non-Toxic |  |  |  |  |  | 92% | 8% | > 90% | 154% | Active | Active | Active | Activity (HT-29 [17]): 183 pg/mL; Activity (HT-29 [18]): 95%; Activity (HEK293 [19]): Active; Activity (HMEC-1 [20]): Active; Activity (HEK293 [21]): inactive; Activity (HMEC-1 [22]): inactive; Activity (HT-29 [23]): inactive
10 | O=[N+]([O-])c1cccc(-c2nnn(Cc3ccc(Cl)cc3)n2)c1 | Non-Toxic | 95% | 93% | 90% | 87% | 45% | 88% | 93% |  | 93% |  |  |  | pIC50 (A549): < 4.00; pIC50 (MCF7): 4.08; pIC50 (HT-29 [15]): < 4.00; IC50 at 48 h [16]: > 100 µM
11 | COc1ccc(Cn2nnc(-c3cccc([N+](=O)[O-])c3)n2)cc1 | Non-Toxic | 88% | 84% | >100% | 89% | 39% | 96% | 35% |  | 102% | Active | Active | Active | 
12 | Cc1ccc(Cn2nnc(-c3cccc(N)c3)n2)cc1 | Non-Toxic |  |  |  |  |  | 67% | 28% | > 70% | 90% |  |  |  | inhibition at 100 µM (HT-29 [4]): > 30%
13 | COc1ccc(Cn2nnc(-c3cccc(N)c3)n2)cc1 | Non-Toxic | >100% | >100% | 75% | 99% | 75% | 58% | 45% |  | 100% | Active | Active | Active | inhibition at 100 µM (HT-29 [4]): > 30%
14 | O=[N+]([O-])c1cccc(-c2nnn(Cc3cccc(Br)c3)n2)c1 | Non-Toxic | 100% | >100% | 76% | 88% | 60% | 93% | 31% | > 70% | 106% |  |  |  | 
